Measurements published in ChEMBL document CHEMBL3351239, “Polyketide glycosides from Bionectria ochroleuca inhibit Candida albicans biofilm formation” (J Nat Prod, 2014).
≈ marks a conversion by molar mass, not a printed value.

What was measured:
Candida albicans [1] = experiment: Potentiation of amphotericin B-induced antimicrobial effect against Candida albicans SC5314 assessed as ratio of MIC for compound plus amphotericin B to MIC for amphotericin B alone incubated for 48 hrs by XTT assay; format: functional
Procedure, shortened: (§1)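 Checkerboard assay: C. albicans seeded in 96-well format with test compound alone or combined with amphotericin B, in RPMI-1640 plus MOPS, for 48 h at 37 °C. Viability was read by XTT, with MIC = lowest concentration giving ≥80% metabolic reduction. FIC = MIC in combination / MIC alone for each agent; FICI = FICA + FICB.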

Candida albicans [2] = experiment: Potentiation of amphotericin B-induced antimicrobial effect against Candida albicans SC5314 assessed as ratio of MIC for compound plus amphotericin B to MIC for compound alone incubated for 48 hrs by XTT assay; format: functional; procedure, shortened: as §1
Candida albicans [3] = experiment: Potentiation of amphotericin B-induced antimicrobial effect against Candida albicans SC5314 incubated for 48 hrs by XTT assay; format: functional; procedure, shortened: as §1
Candida albicans [4] = experiment: Inhibition of biofilm formation of Candida albicans SC5314 incubated for 48 hrs by XTT assay; format: functional, organism-based; conditions: SC5314, 48 h
Procedure, shortened: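 SC5314 pregrown in BHI overnight at 37 °C, washed, and seeded at 2.5 × 10^3 cells/mL in RPMI-1640/MOPS pH 7.0 with diluted compounds (DMSO ≤1% v/v final) for 48 h at 37 °C. Nonadherent cells were removed by two PBS washes and fresh medium added. Biofilm was quantified by XTT at A492. IC50 = concentration at 50% of maximal biofilm formation. Triplicate wells, three separate occasions.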

Candida albicans [5] = experiment: Antimicrobial activity against Candida albicans SC5314 in presence of amphotericin B incubated for 48 hrs by XTT assay; format: functional; conditions: SC5314, 48 h; procedure, shortened: as §1
Candida albicans [6] = experiment: Antimicrobial activity against Candida albicans SC5314 incubated for 48 hrs by XTT assay; format: functional; conditions: SC5314, 48 h
Procedure, shortened: (§2)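 SC5314 grown overnight at 37 °C in BHI, washed in PBS and resuspended in RPMI-1640 with 0.17 M MOPS at pH 7.0. Cells at 2.5 × 10^3 cells/mL were exposed to serial dilutions from 20 mM DMSO stocks (final DMSO ≤1% v/v) for 48 h at 37 °C. Viability was read by XTT (0.1 mg/mL, 1 h, A492). MIC = lowest concentration giving ≥80% drop in metabolic activity, per CLSI M27-A3.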

Candida albicans [7] = experiment: Growth inhibition of Candida albicans SC5314 assessed as reduction in reduction in metabolic activity incubated for 48 hrs by XTT assay; format: organism-based; conditions: SC5314, 48 h; procedure, shortened: as §2

Structure (SMILES) | MIC80 (Candida albicans [5]) [µM] | MIC80 (Candida albicans [6]) [µM] | Ratio (Candida albicans [1]) | Ratio (Candida albicans [2]) | fractional inhibitory concentration index (FICI) (Candida albicans [3]) | IC50 (Candida albicans [4]) [µM] | IC50 (Candida albicans [7]) [µM]
CC[C@H](C)C[C@H](C)C[C@H](C)[C@@H](O[C@@H]1O[C@H](CO)[C@@H](O)[C@H](O)[C@@H]1O)[C@@H](C)/C=C(\C)[C@@H](O)[C@@H](C)/C=C(\C)[C@@H](O)[C@@H](C)/C=C(\C)C(=O)OC[C@@H](O)[C@@H](O)[C@H](O)CO | 1.25 | > 100 | 0.25 | <0.01 | <0.26 | 1.5 | > 100
CCC(C)CC(C)CC(C)C(O[C@@H]1O[C@H](CO)[C@@H](O)[C@H](O)[C@@H]1O)C(C)/C=C(\C)C(O)C(C)/C=C(\C)C(O)C(C)C(=O)O (stereo partly specified) | 5 | > 100 | 0.25 | <0.05 | <0.3 | 5 | > 100
CC[C@H](C)C[C@H](C)C[C@H](C)[C@@H](O[C@@H]1O[C@H](CO)[C@@H](O)[C@H](O)[C@@H]1O)[C@@H](C)/C=C(\C)[C@@H](O)[C@@H](C)/C=C(\C)[C@@H](O)[C@@H](C)/C=C(\C)[C@@H](O)[C@@H](C)C(=O)O | 5 | > 100 | 0.25 | <0.05 | <0.3 | 2.4 | > 100
CCCCCC#CCC#CCC#CCC#CCCCC(=O)O | – | – | – | – | – | 3.4 | > 100

More lines, main results first:

MIC80 (Candida albicans [5]) [µM] | MIC80 (Candida albicans [6]) [µM] | Structure (SMILES) | Ratio (Candida albicans [1]) | Ratio (Candida albicans [2]) | fractional inhibitory concentration index (FICI) (Candida albicans [3]) | IC50 (Candida albicans [4]) [µM] | IC50 (Candida albicans [7]) [µM]
5 | > 100 | CC[C@H](C)C[C@H](C)C[C@H](C)[C@@H](O[C@@H]1O[C@H](CO)[C@@H](O)[C@H](O)[C@@H]1O)[C@@H](C)/C=C(\C)[C@@H](O)[C@@H](C)/C=C(\C)[C@@H](O)[C@@H](C)/C=C(\C)C(=O)OC[C@@H](O)[C@@H](O)[C@H](O)[C@H](O)CO | 0.25 | <0.05 | <0.3 | 1.1 | > 100
1.25 | 50 (≈ 42.5 µg/mL) | CC[C@H](C)C[C@H](C)C[C@H](C)[C@@H](O[C@@H]1O[C@H](COC(C)=O)[C@@H](O)[C@H](O)[C@@H]1O)[C@@H](C)/C=C(\C)[C@@H](O)[C@@H](C)/C=C(\C)[C@@H](O)[C@@H](C)/C=C(\C)C(=O)OC[C@@H](O)[C@@H](O)[C@H](O)[C@H](O)CO | 0.25 | 0.03 | 0.28 | 1.5 | 36.3
1.25 | 50 (≈ 41 µg/mL) | CC[C@H](C)C[C@H](C)C[C@H](C)[C@@H](O[C@@H]1O[C@H](COC(C)=O)[C@@H](O)[C@H](O)[C@@H]1O)[C@@H](C)/C=C(\C)[C@@H](O)[C@@H](C)/C=C(\C)[C@@H](O)[C@@H](C)/C=C(\C)C(=O)OC[C@@H](O)[C@@H](O)[C@H](O)CO | 0.25 | 0.03 | 0.28 | 1.2 | 41
1.25 | 50 (≈ 45.4 µg/mL) | CC[C@H](C)C[C@H](C)C[C@H](C)[C@@H](O[C@@H]1O[C@H](COC(C)=O)[C@@H](O)[C@H](O)[C@@H]1O)[C@@H](C)/C=C(\C)[C@@H](O)[C@@H](C)/C=C(\C)[C@@H](O)[C@@H](C)/C=C(\C)[C@@H](O)[C@@H](C)C(=O)OC[C@@H](O)[C@@H](O)[C@H](O)[C@H](O)CO | 0.25 | 0.03 | 0.28 | 1.5 | 24.1
